Bioassay records from PubChem.
This is one part of a sample in which hits are shown more often than they occur.
PGC1a Ac signal = raises PGC1a acetylation signal in U2OS cells; 350,000 tested, 0.21% active; activation, % at 15.6 µM; U2OS PGC1a acetylation AlphaScreen, overnight;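 active = every replicate reaching activation of at least 50%, whatever the mean replicate activation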;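 note: hits raise the AlphaScreen acetylation signal above neutral controls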
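System – flag-PGC1a/GCN5 U2OS cells · Quantity – 7000 U2OS cells per well · Signal – AlphaScreen proximity luminescence, anti-acetyl-lysine antibody · Schedule – overnight compound treatment, 37 °C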
* hit, by the source's call.

SMILES | PGC1a Ac signal
CCc1nc2c(OCc3ccc(S(C)(=O)=O)cc3)cccn2c1N(C)C(=O)c1ccccc1F | -45.3
COc1ccc(NC(=O)Nc2ccc3c(c2)C(=O)N([C@H](C)CO)C[C@H](C)[C@@H](CN(C)S(=O)(=O)c2ccc(Cl)cc2)O3)cc1 | -40.4
O=Nc1ccc(O)c2ncccc12 | 245.0*
CC(NS(=O)(=O)c1ccccc1Cl)C1CC2CCC1C2 (configuration not stated) | 102.1*
CC1CCc2sc(C(=O)Nc3nnc(SCc4ccc(F)cc4)s3)cc2C1 (configuration not stated) | -94.0
COc1ccc(-n2c(C)c([N+](=O)[O-])c3ccc(O)c(CN(C)C)c32)cc1 | -37.3
O=C(NCC[C@@H]1CC[C@H](NS(=O)(=O)Cc2ccccc2)[C@H](CO)O1)C1CCC1 | -60.9
CO[C@H]1CN(C)C(=O)c2cc(NS(C)(=O)=O)ccc2OC[C@H](C)N(C(=O)NC(C)C)C[C@@H]1C | -48.5
CN(C)c1ncnc2c1ccn2C1OC(CO)C(O)C1O (configuration not stated) | -52.5
CC(=O)Nc1ccc(NS(=O)(=O)c2ccc(C)cc2)cc1[N+](=O)[O-] | 58.1*
Cc1c(Cl)cccc1N=Cc1ccc([N+](=O)[O-])s1 | 102.1*
O=C(COC(=O)c1ccccc1C(=O)c1ccc(Cl)c([N+](=O)[O-])c1)NC1CC1 | 94.4*
Fc1cccc(CN2C[C@@H]3N[C@H](C2)C3c2ccc(/C=C/c3ccccc3)cc2)c1 (some centres not stated) | 65.5*
CCN1CCN(c2cc(C)c3cc(NC(=O)c4ccc(Br)o4)ccc3n2)CC1 | 52.9*
COc1ccccc1C(=O)Oc1cc(N)n(S(=O)(=O)c2ccc(C)cc2)n1 | -42.5
Cc1[nH]c2ccccc2c1/C=N/Nc1nc2ccccc2[nH]1 | 79.5*
COC(c1ccccc1)c1nnc(CCC(=O)N(C)C(C2CC2)C2CC2)o1 (configuration not stated) | -42.4
O=C1C(N2CCOCC2)=C(n2nnc3ccccc32)C(=O)c2ccccc21 | -61.3
N=c1sccn1CC(=O)Nc1ccccc1Sc1ccccc1 | -72.9
CC(C)(C)NC(=O)c1ccc(Sc2ccccc2)c([N+](=O)[O-])c1 | -80.8
CC(C)(C)NC(=O)C(=O)NNC(=O)c1cccc([N+](=O)[O-])c1 | -56.9
O=C(C[C@H]1CC[C@H](NC(=O)NC2CCCCC2)[C@H](CO)O1)NCc1ccc(Cl)cc1 | -53.6
Cc1ccc(Cl)cc1N1CCN(C(=O)CSc2nnc3n2C(C)(C)Cc2ccccc2-3)CC1 | 51.8*
CCC(=O)N(C)C[C@@H]1Oc2cc(C#Cc3cccnc3)ccc2S(=O)(=O)N([C@H](C)CO)C[C@H]1C | -28.8
Cn1c(C(C#N)C(=O)c2sc3ccccc3c2Cl)nc2ccccc21 (configuration not stated) | -49.8
SMILES | PGC1a Ac signal
CCCc1ccc(C(O)c2ncc(-c3cccc(F)c3)[nH]2)cc1 (configuration not stated) | -42.6
Cc1cc(C)c(C(=O)/C=C/c2ccc(C(C)C)cc2)c(=O)[nH]1 | -64.4
CC(C)CC#Cc1ccc2c(c1)O[C@@H](CN(C)Cc1ccc3c(c1)OCO3)[C@H](C)CN([C@H](C)CO)S2(=O)=O | -53.4
COc1cccc(-c2ccc(C3[C@@H]4CN(Cc5ccccn5)C[C@H]3N4)cc2)c1 (some centres not stated) | 55.5*
OC[C@H]1[C@@H](c2ccc(C#CC3CCCC3)cc2)[C@@H]2CN(CCC(F)(F)F)CCCCN12 | 60.2*
COc1ccc(-n2nc(C#N)c(Cl)cc2=O)cc1 | -89.9
CCc1ccc(Nc2nnc(SCC(=O)Nc3ccc(C(=O)O)cc3)s2)cc1 | -46.1
Cn1cccc1CC(=O)N/N=C/c1cc([N+](=O)[O-])ccc1Cl | -46.0
NC(=S)N/N=C/c1cccc(O)c1O | 75.9*
O=C(c1ccccc1)c1nn(-c2ccc(Cl)cc2)c(=O)cc1C(F)(F)F | 179.4*
O=C(Cc1ccc2c(c1)OCO2)NN=Cc1ccc([N+](=O)[O-])o1 | 137.0*
Cc1cnc2c(C(=O)O)cnn2c1 | -52.3
CC(=O)c1ccc(Nc2cc(C)nc3ccc(C)cc23)cc1 | -40.0
O=C1C(Cl)=C(N2CCOCC2)C(=O)N1CCc1ccccc1 | -42.4
Cc1c(CCOC(=O)CC23CC4CC(CC(C4)C2)C3)sc[n+]1Cc1ccccc1 | 60.9*
CC(C)NC(=O)N(C)C[C@H]1OCCCC[C@@H](C)Oc2ccc(NC(=O)Nc3ccc(C(F)(F)F)cc3)cc2C(=O)N([C@H](C)CO)C[C@@H]1C | -50.3
C=CCC1NS(=O)(=O)OC(CCc2ccccc2)C1O (configuration not stated) | 103.8*
O=C(Nc1ccc(C(F)(F)F)cc1)N1C[C@@H]2N[C@H](C1)C2c1ccc(-c2ccccc2)cc1 (some centres not stated) | -43.1
O=C(Cc1ccc([N+](=O)[O-])cc1)N/N=C/c1ccc([N+](=O)[O-])o1 | 301.7*
Cc1ccc(Nc2nc(-c3c(C)nc4ccccn34)cs2)cc1 | 121.3*
O=C(N/N=C/C=C\c1ccccc1[N+](=O)[O-])c1cccnc1 | -41.6
COc1ccc(C2c3c(-c4ccccc4O)n[nH]c3C(=O)N2CCc2ccc(OC)c(OC)c2)cc1 (configuration not stated) | 63.2*
COc1ccccc1NC(=O)c1ccc(NC(=O)CNC(=O)c2ccc(OC)c(OC)c2)cc1 | 71.1*
C[C@H](CO)N1C[C@H](C)[C@H](CN(C)S(=O)(=O)c2ccc(F)cc2)Oc2ncc(-c3cccc(C(=O)N(C)C)c3)cc2C1=O | -48.3
COc1ccc(C(=O)N/N=C(/C)c2cccc(NC(=O)c3ccccc3F)c2)cc1 | -50.6
SMILES | PGC1a Ac signal
CSc1n[nH]c(NC(=O)c2c(-c3c(Cl)cccc3Cl)noc2C)n1 | -64.7
C[C@@H]1CN([C@H](C)CO)C(=O)CCCn2cc(nn2)CO[C@@H]1CN(C)C(=O)OCc1ccccc1 | -45.8
Cc1cc(OCC(=O)O/N=C(\N)c2ccccc2)cc(C)c1Cl | -59.0
COc1ccc(C(=O)Nc2ccc(S(=O)(=O)Nc3cc(C)nc(C)n3)cc2)cc1 | -43.1
CCCCSc1ccc(NC(=O)c2cccnc2)cc1 | 69.7*
CCCCN(c1ccccc1)c1ncnc(N)c1[N+](=O)[O-] | -52.0
COc1cc(CC(=O)OC2CCOC2=O)cc(OC)c1OC (configuration not stated) | 57.3*
O=C(OCc1nc(-c2ccccc2)oc1COC(=O)c1ccco1)c1ccco1 | -44.0
COc1ccc2nc(N3CCCC(C(=O)NCCCN4CCN(C)CC4)C3)sc2c1 (configuration not stated) | -70.2
S=c1[nH]nc(-c2cc(-c3ccccc3)n[nH]2)n1/N=C/C(Br)=C/c1ccccc1 | 241.4*
Cc1ccc(S(=O)(=O)N[C@H]2C=C[C@H](CC(=O)NCCN3CCCCC3)O[C@H]2CO)cc1 | -45.9
Cc1ccccc1-c1ccc(C2[C@@H]3CN(C(=O)Nc4cccc(F)c4)C[C@H]2N3)cc1 (some centres not stated) | 55.6*
CN(c1ccccc1)S(=O)(=O)c1ccc(Cl)nc1 | -44.1
N#CCc1ccc(NC(=O)/C=C/c2ccc([N+](=O)[O-])o2)cc1 | 299.4*
COc1ccccc1C1c2ccc3ccccc3c2Oc2ncn(CCN(C)C)c(=N)c21 (configuration not stated) | 58.0*
O=C(C(Br)=Cc1ccccc1)c1ccccc1 | 159.7*
CC(=O)Nc1ccc(OS(=O)(=O)c2ccc(C)cc2C)cc1 | -47.5
O=C(Nc1ccc(F)cc1)N1CC(=O)N2[C@@H](CO)[C@H](c3ccc(Br)cc3)[C@@H]2C1 | -55.0
